Shown are actives, neighbours in structure and some others; about 2.9% of the full set was active somewhere.
C2C12 statin: suppression of simvastatin myotoxicity. C2C12 myotubes + simvastatin, ATP luminescence, 48 h; scaled: DMSO 0, geranylgeraniol control 100. rescue of ATP level, % at 7.49 µM. 330,000 tested, 0.78% active. AID 602340;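 active means mean ATP rescue above about 67%, or every replicate alone reaching that limit, limit read from the data, passing the limit was not always enough; inconclusive means no clear call, values can overlap the other calls; inactive means mean under the limit and some replicate under it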;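 further: myotubes were challenged with 10 µM simvastatin during compound exposure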
S100A4 inh HTS: S100A4-myosin IIA interaction inhibition. 360,000 tested, 0.14% active. P26447. inhibition, % at 10.7 µM. S100A4/TAMRA-MyoIIA peptide fluorescence polarization. AID 652163;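 active means mean inhibition of at least 70% across replicates, with every replicate also reaching that level; inconclusive means mean inhibition reaches 70% but some replicates fall short; inactive means mean inhibition below 70%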
Target sequence (P26447 whole entry, looked up): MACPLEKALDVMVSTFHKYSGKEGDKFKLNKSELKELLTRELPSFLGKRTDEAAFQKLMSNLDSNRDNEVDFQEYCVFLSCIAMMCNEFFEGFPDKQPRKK
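Compound dosing: one dose per compound; test system: human S100A4 monomer with TAMRA-labelled myosin IIA peptide; probe or stimulus: TAMRA-labelled myosin IIA heavy-chain peptide probe, 5 nM; medium: HEPES buffer with Ca2+, pH 7.2; schedule: 5 min incubation before reading; benchmarks: neutral control DMSO, positive control TFP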
SIRT5 block: inhibitors of human sirtuin-5 desuccinylase | Purified SirT5, succinyl-peptide AMC, trypsin-coupled fluorescence | AID 652115 | Q9NXA8 | 330,000 tested, 1.1% active | inhibition, % at 15 µM; in the data active means inhibition above about 15%; inconclusive means no clear call, values can overlap the other calls
Target sequence (Q9NXA8 whole entry, looked up): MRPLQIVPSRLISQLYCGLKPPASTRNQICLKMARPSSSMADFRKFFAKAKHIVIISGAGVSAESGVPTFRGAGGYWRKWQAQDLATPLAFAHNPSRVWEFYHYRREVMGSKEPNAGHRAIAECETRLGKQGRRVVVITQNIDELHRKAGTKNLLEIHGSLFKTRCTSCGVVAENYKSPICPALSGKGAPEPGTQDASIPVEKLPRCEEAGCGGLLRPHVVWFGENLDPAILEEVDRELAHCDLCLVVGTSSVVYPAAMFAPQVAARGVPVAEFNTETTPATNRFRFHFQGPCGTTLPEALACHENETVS
DENV2 CPE: protects cells from dengue virus 2 cytopathic effect; DENV2-infected cells, cytopathic effect rescue, plate reader; CPE inhibition, % at 9.99 µM; 350,000 tested, 1.7% active; AID 651640; in the data active means CPE inhibition above about 20%, passing the limit was not always enough; inconclusive means no clear call, values can overlap the other calls; tested in BHK-21 cells;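 further: 0% = median of neutral control wells and 100% = median of positive control wells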
PGC1a acetyl inh: lowers PGC1a acetylation signal in U2OS cells | AlphaScreen anti-acetyl-lysine; with virally co-expressed GCN5 acetyltransferase | inhibition, % at 15.6 µM | 350,000 tested, 0.17% active | AID 651687;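 active means every replicate shows inhibition of at least 40%; inconclusive means mean inhibition at least 40% but some replicate below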;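 further: 0% = neutral control wells and 100% = positive control wells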
An asterisk follows results filed as active; ? = inconclusive; . = not tested or not shown.

SMILES | C2C12 statin | S100A4 inh HTS | SIRT5 block | DENV2 CPE | PGC1a acetyl inh
CCc1c(C)nc2ccc(Br)cc2c1SCCC#N | . | 18.9 | 112.4* | -0.7 | 25.6
CN1c2ccc(-c3ccc(C#N)cc3)cc2[C@@H]2[C@@H](CCN2C(=O)Nc2ccccc2F)[C@@H]1CO | 14.2 | 2.4 | -16.1 | 41.9* | 6.8
N#Cc1cccc(-c2ccc3c(c2)[C@H]2[C@H](CCN2C(=O)c2ccc4c(c2)OCO4)[C@@H](CO)N3)c1 | 14.6 | 7.8 | 4.9 | 0.4 | -1.8
Cc1ccc(S(=O)(=O)N(C)C[C@@H]2OCCCC[C@@H](C)Oc3ccc(NC(=O)Nc4cccc5ccccc45)cc3C(=O)N([C@H](C)CO)C[C@H]2C)cc1 | . | -9.3 | 1.9 | -2.0 | -16.1
CNc1oc(-c2cccs2)nc1S(=O)(=O)c1ccccc1 | . | -8.9 | -0.7 | -9.0 | .
F[B-](F)(F)c1cnc2ccccc2c1 | 2.0 | -0.1 | 1.1 | 26.2* | 0.4
COc1cccc(S(=O)(=O)Nc2ccc3c(c2)[C@@H]2C[C@@H](CC(=O)N(C)C)O[C@H](CO)[C@@H]2O3)c1 | -5.8 | 0.2 | -1.5 | 0.4 | 0.3
CCNC(=O)Nc1ccc2c(c1)C(=O)N(C)[C@H]1CC[C@H](CC(=O)NCc3ccccc3F)O[C@H]1CO2 | -16.4 | 8.5 | -0.4 | 3.7 | -4.0
CC(C)CC#Cc1ccc2c(c1)O[C@@H](CN(C)C(=O)C1CCC1)[C@@H](C)CN([C@@H](C)CO)S2(=O)=O | -10.5 | 2.6 | 4.5 | 12.5 | -17.2
CN1C(=O)c2cc(NC(=O)C3CCC3)ccc2OC[C@@H]2O[C@@H](CC(=O)NCC3CCCCC3)CC[C@@H]21 | . | 0.0 | 8.3 | ? | 1.5
O=C(C[C@H]1CC[C@@H]2[C@H](COC[C@@H](O)CN2Cc2cc(F)ccc2F)O1)NCc1ccccc1 | 6.9 | 4.2 | 2.9 | -10.8 | 1.5
CCCCN1CC(COCc2ccccc2)Oc2cccc(Sc3ccc(OC)c(OC)c3)c2S1(=O)=O (centres undefined) | . | -3.1 | 4.2 | -4.2 | .
CCC(=O)N1C[C@H](C)[C@@H](OC)CN(C)C(=O)c2cc(NC(=O)NC3CCCC3)ccc2OC[C@H]1C | . | 6.8 | . | 43.1* | -1.5
COc1ccc(S(=O)(=O)N(C)C[C@@H]2OCCCC[C@@H](C)Oc3ccc(NS(=O)(=O)c4ccc(F)cc4)cc3C(=O)N([C@H](C)CO)C[C@H]2C)cc1 | -13.3 | -36.4 | 18.0* | 13.0 | -12.7
Oc1ccc(Cl)cc1CNCc1ccc(F)cc1 | 11.5 | -1.1 | . | 23.2* | -8.2
CC1CC(=O)c2c(cc3c(-c4c(O)cc(O)c5c(O)c6c(cc45)OC(C)CC6=O)c(O)cc(O)c3c2O)O1 (centres undefined) | -235.7 | . | . | . | 63.4*
COc1ccc(S(=O)(=O)Nc2ccc3c(c2)C(=O)N([C@H](C)CO)C[C@H](C)[C@H](CN(C)S(=O)(=O)c2ccc(F)cc2)OCCCC[C@@H](C)O3)cc1 | ? | -6.9 | 9.3 | -5.1 | -1.0
CC1CCN(C(=O)N[C@@H](Cc2ccccc2)C(=O)O)CC1 | -2.3 | . | . | . | 2.6
COc1ccc(NC(=O)N(C)C[C@@H]2Oc3ccc(NC(=O)Nc4cccc5ccccc45)cc3C(=O)N([C@@H](C)CO)C[C@H]2C)cc1 | . | -0.3 | 3.1 | . | 6.5
O=C(c1ccncc1)N1CC2(C1)[C@H](c1ccccc1)[C@H](CO)N2CC1CC1 | . | -1.2 | -1.2 | -0.9 | .
C[C@H](CO)N1C[C@H](C)[C@@H](CN(C)Cc2ccc(Cl)c(Cl)c2)Oc2ccc(NS(=O)(=O)c3ccc(F)cc3)cc2CC1=O | 111.6* | . | . | . | 3.4
CCN1CCN(Cc2ccc(NC(=O)c3ccc(C)c(NC(=O)c4cc(-c5ccc(Br)cc5)n[nH]4)c3)cc2C(F)(F)F)CC1 | -21.3 | -9.2 | 2.2 | 36.4* | -14.5
COc1ccc(S(=O)(=O)N[C@H]2C=C[C@H](CC(=O)NCCc3ccccc3)O[C@H]2CO)cc1 | -2.3 | -6.8 | 0.9 | -1.5 | 3.2
O=C1C(Cl)=C(Nc2ccc(O)cc2)C(=O)c2ccccc21 | . | 2.7 | -2.0 | 8.1 | .
O=C(C[C@@H]1CC[C@H](NC(=O)C2CC2)[C@H](CO)O1)NCc1ccncc1 | -7.3 | -1.3 | 2.3 | 4.8 | 5.0
SMILES | C2C12 statin | S100A4 inh HTS | SIRT5 block | DENV2 CPE | PGC1a acetyl inh
Cc1ccc(C(=O)N2CC(=O)Nc3ccc(F)cc3C2c2ccccc2)cc1 (centres undefined) | 12.7 | -2.0 | 15.5* | 17.8 | 7.4
CNc1cccc(-c2ccccc2CO)n1 | -3.3 | -2.3 | . | 30.1* | 5.9
CN(C)CCCNc1oc(-c2ccccc2Cl)nc1S(=O)(=O)c1ccccc1 | -5.2 | 2.1 | 7.9 | 5.0 | .
O=C(CCCCCn1c(=O)[nH]c2ccsc2c1=O)NCc1ccc(F)cc1 | 120.2* | . | . | . | 9.0
CN[C@H]1C[C@H]2c3[nH]c4ccccc4c3CCN2C(=O)[C@H]1[C@H](C)O | 10.9 | -5.1 | -10.6 | 23.8* | 11.0
COc1cccc(NC(=O)COc2cccc3c2CCNC3=O)c1 | -1.3 | 1.1 | -2.0 | 27.6* | .
CCOC(=O)C1=C(CS(=O)(=O)c2ccc(C)cc2)NC(=O)NC1c1cc(OC)c(O)c(OC)c1 (centres undefined) | 18.1 | -2.0 | -6.5 | 36.6* | -1.8
Cc1ccc(S(=O)(=O)Nc2ccc3c(c2)C(=O)N([C@@H](C)CO)C[C@H](C)[C@H](CN(C)S(=O)(=O)c2ccc(Cl)cc2)OCCCC[C@@H](C)O3)cc1 | . | . | . | -23.6 | -3.2
COCCOC(=O)N1C(=O)[C@@]2(c3cc(C#CCC(C(=O)OC)C(=O)OC)ccc31)[C@H](c1ccccc1OCCO)N1[C@H](c3ccccc3)[C@H](c3ccccc3)OC(=O)[C@H]1[C@@H]2C(=O)NC[C@H](O)c1ccccc1 | . | 0.3 | 16.2* | 30.5* | 31.9
CCNC(=O)[C@@H]1[C@@H](CO)[C@@H]2Cn3c(ccc(C4=CCCC4)c3=O)[C@H]1N2C(=O)C1CC1 | 4.8 | 6.8 | -16.5 | -0.1 | 1.5
COc1ccc(C2NC(C(=O)O)Cc3c2[nH]c2ccccc32)cc1OC (centres undefined) | 115.7* | . | . | . | 14.4
C[C@@H]1CN([C@@H](C)CO)C(=O)c2cc(NS(=O)(=O)c3cn(C)cn3)ccc2O[C@@H](C)CCCCO[C@@H]1CN(C)C(=O)Cc1ccccc1 | 39.6 | -18.0 | -1.0 | 63.2* | 7.6
C[C@H](CO)N1C[C@H](C)[C@@H](CN(C)C(=O)Cc2ccccc2)OCCCC[C@H](C)Oc2ccc(NS(=O)(=O)c3ccc(F)cc3)cc2C1=O | . | . | . | 126.1* | 9.6
COc1ccc(CN(C)C[C@H]2Oc3c(NC(=O)NC(C)C)cccc3C(=O)N([C@H](C)CO)C[C@H]2C)cc1 | -6.8 | 107.1* | 8.2 | 0.7 | 0.2
Cc1ccc(S(=O)(=O)Nc2ccc3c(c2)C(=O)N([C@@H](C)CO)C[C@@H](C)[C@@H](CN(C)C(=O)Nc2cccc4ccccc24)OCCCC[C@H](C)O3)cc1 | . | 1.5 | -1.3 | 3.9 | -10.0
COCC(=O)Nc1ccc2c(c1)OC[C@H](C)N(Cc1ccccc1OC)C[C@H](C)[C@@H](OC)CN(C)C2=O | . | 9.7 | -1.2 | 21.6* | 7.7
C[C@H](CO)N1C[C@H](C)[C@@H](CN(C)CC2CCCCC2)Oc2ccc(NC(=O)Nc3ccccc3)cc2C1=O | -5.8 | 5.2 | 2.9 | . | -8.6
C[C@H](CO)N1C[C@H](C)[C@@H](CN(C)C(=O)Nc2ccc(F)cc2)Oc2ncc(C3=CCCCC3)cc2C1=O | -13.0 | 1.6 | 10.0 | -7.5 | -21.9
CCCC#Cc1ccc([C@@H]2[C@H](C#N)N(C(=O)C3CC3)[C@H]2CO)cc1 | -91.9 | -1.1 | 11.9 | -1.8 | -8.8

Screening results deposited in PubChem BioAssay by Broad Institute.
